Activity calls are given as the source filed them.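 How the source made its calls, unless noted: active means potentiation averaged over duplicate wells exceeding buffer-only control mean by more than 3 SD; inactive means the rest.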
Tested on: not listed separately
Assay: nonspecific flux increase, KCNQ1-free cells – parental CHO cells, counter-screen for KCNQ1 potentiator project (AID 493006;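 active means duplicate-averaged activation above buffer control mean plus 5 SD of those controls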)
Conditions: parental CHO-K1 cells, FluxOR thallium flux, at 10 µM; stronger effect = higher value
In short: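 Assay system: Untransfected host CHO-K1 cells with FluxOR thallium dye | Probe or stimulus: Potassium/thallium depolarization pulse | Schedule: Overnight 37 °C plating, 90 min RT dye, 20 min compound | Detection: Kinetic thallium-flux fluorescence | Read-out: Max-minus-min fluorescence over baseline, percent of buffer-to-R-L3 span | Benchmarks: Low control buffer, high control R-L3 activator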
For `CN1C(=O)CC(N2CCN(CC(=O)N3CCCC3)CC2)C1=O` (stereo unspecified), the outcome was “inactive”.
In the case of `CCN(CC)c1ccc(/C=N/Nc2nc3ccccc3[nH]2)c(O)c1`, the outcome is reported as “inactive”.
With `Oc1c(N=NC(=S)Nc2ccccc2F)c2ccccc2n1Cc1ccccc1F` the activation was 142% (active).
For `COc1ccc(C2c3ccc4ccccc4c3Oc3ncn(CCN4CCOCC4)c(=N)c32)cc1` (stereo unspecified), the outcome was “inactive”.
For `COc1ccc(-c2sc(C(=O)c3ccc(Cl)cc3Cl)cc2CC(=O)O)cc1`, the outcome was “inactive”.
With `COCCn1c(SCC(=O)NCc2ccc3c(c2)OCO3)nnc1C(C)C` the outcome was “inactive”.
With `CCC(CC)c1nnc(NC(=O)c2cc(C(=O)OC)cc([N+](=O)[O-])c2)s1` the activation was 366% (active).
With `Cc1ccccc1OC(=O)n1c(=S)oc2cc(Cl)ccc21` the activation was 152% (active).
For `Cc1ccc(-n2cnnn2)c2cccnc12`, the outcome was “inactive”.
In the case of `CCOC(=O)c1c(NC(=S)NCc2ccccc2)sc2c1CCN(C(=O)OCC)C2`, the outcome is reported as “inactive”.
For `COCCOC(=O)N/C=C\c1nc2ccccc2c(=O)[nH]1`, the outcome was “inactive”.
For `Cc1nn(-c2ccccc2)c(Cl)c1/C=N\NC(=O)c1cncc(Br)c1`, the outcome was “inactive”.
For `CCN(CC)c1ccc(Nc2cc3n(c(=O)n2)CCc2cc(OC)c(OC)cc2-3)cc1`, the outcome was “inactive”.
In the case of `O=C(NC(=S)Nc1ccccc1N1CCCC1)c1ccccc1Br`, the activation is reported as 179% (active).
In the case of `O=C(NNc1nc2c(F)cc(F)cc2s1)c1ccccc1`, the outcome is reported as “inactive”.
For `O=C(CN1C(=O)COc2ccccc21)N(Cc1cccnc1)Cc1cccc(F)c1`, the outcome was “inactive”.
With `CC(=O)c1cc2c(cc1NC(=O)CN1Cc3ccccc3C1=O)OCO2` the outcome was “inactive”.
With `CC(C)CCn1c(=O)c2ccccc2n2c(=S)[nH]nc12` the outcome was “inactive”.
In the case of `CCN(CC)CC(O)Cn1c2ccccc2c2ccccc21` (stereo unspecified), the outcome is reported as “inactive”.
For `COc1ccc(C(=O)CSc2nnc(NC(=O)C3CC(=O)N(c4cccc(OC)c4)C3)s2)cc1` (stereo unspecified), the outcome was “inactive”.
For `CCSc1nnc(NC(=O)C2C3C=CC(C3)C2C(=O)O)s1` (stereo unspecified), the outcome was “inactive”.

Molecular target: Potassium voltage-gated channel subfamily KQT member 1 (Homo sapiens) (UniProt P51787)
Sequence (P51787 whole entry, looked up): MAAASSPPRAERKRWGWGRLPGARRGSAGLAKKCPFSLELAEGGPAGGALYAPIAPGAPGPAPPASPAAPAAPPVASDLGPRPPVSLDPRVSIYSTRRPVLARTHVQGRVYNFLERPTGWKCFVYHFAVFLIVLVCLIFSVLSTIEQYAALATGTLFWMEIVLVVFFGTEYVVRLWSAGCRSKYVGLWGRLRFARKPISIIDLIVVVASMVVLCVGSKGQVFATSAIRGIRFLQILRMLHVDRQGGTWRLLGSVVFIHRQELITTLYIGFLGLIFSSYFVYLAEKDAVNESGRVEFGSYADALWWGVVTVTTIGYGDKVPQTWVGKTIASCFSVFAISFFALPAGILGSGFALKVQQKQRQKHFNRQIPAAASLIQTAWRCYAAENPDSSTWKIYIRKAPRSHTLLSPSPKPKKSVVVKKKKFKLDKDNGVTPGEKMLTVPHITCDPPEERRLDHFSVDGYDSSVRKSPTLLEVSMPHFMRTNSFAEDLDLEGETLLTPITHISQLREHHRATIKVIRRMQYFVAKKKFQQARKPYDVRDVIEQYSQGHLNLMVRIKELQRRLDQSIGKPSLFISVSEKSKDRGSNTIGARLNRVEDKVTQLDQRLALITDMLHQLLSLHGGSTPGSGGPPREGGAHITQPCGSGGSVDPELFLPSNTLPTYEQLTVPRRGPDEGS
Assay: enhancement of KCNQ1 channel thallium flux – FluxOR thallium flux, CHO cells, duplicates, confirmation (AID 493007);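 on outcome: cells depolarized by a potassium plus thallium sulfate stimulus after compound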
Conditions: KCNQ1 cell line, FluxOR thallium flux fluorescence, at 10 µM; stronger effect = higher value, % of reference activator effect, buffer zero
In short: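 Material: KCNQ1-expressing CHO cell line; Incubation: FluxOR dye loading 90 min, compound exposure 20 min, room temperature; Detection: FluxOR Tl+ flux fluorescence, 10 s baseline plus 110 s recording; Read-out: percent activation between buffer and R-L3 responses; Control set: buffer-only wells as 0% and R-L3 activator as 100%; Replication: duplicate wells per compound.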
For `N#Cc1cn(CC(=O)NCC2CCCO2)c2ccccc12` (stereo unspecified), the outcome was “inactive”.
With `CSc1nc(C)c2c(n1)N(c1ccc(C(C)C)cc1)CC2` the outcome was “inactive”.
For `Cc1cc(C(=O)N/N=C/C=C/c2ccc3c(c2)OCO3)n[nH]1`, the outcome was “inactive”.
For `CC(C)(C)c1cc(C(=O)NNC(=O)c2ccc(Cl)cc2)no1`, the potentiation was 86.5% (active).
In the case of `Cc1ccc(/C=C/C(=O)C2C(=O)c3ccccc3C2=O)cc1`, the potentiation is reported as 58.5% (active).
With `COc1ccc(OCc2cc(C(=O)N(C)CC3CCCCO3)no2)c(Cl)c1` (stereo unspecified) the potentiation was 17.5% (active).
For `Oc1[nH]c2ccc(Br)cc2c1N=NC(=S)Nc1ccc(F)cc1`, the potentiation was 43.5% (active).
With `CC(C)CSC1=NSC2=NC(=O)/C(=C\c3ccccc3)C(=N)N12` the potentiation was 58% (active).
For `Oc1c(Br)cc(Br)cc1/C=N/c1nc2c(s1)CCCC2`, the potentiation was 22% (active).
For `CC(C)C(NC(=O)Nc1ccccc1)C(=O)Nc1cccc(S(=O)(=O)N(C)C)c1` (stereo unspecified), the potentiation was 67.5% (active).
With `O=c1c2cc(Br)ccc2nc(-c2ccccc2)n1O` the potentiation was 63.5% (active).
For `O=C(CSc1nc2ccccc2[nH]1)N/N=C/c1ccncc1`, the outcome was “inactive”.
With `CCOC(=O)c1ccc(Nc2nc(N3CCOCC3)nc(N3CCOCC3)n2)cc1` the outcome was “inactive”.
For `CN(C)CCCC1(O)c2ccccc2C=Cc2ccccc21`, the potentiation was 29% (active).
For `O=C(Nc1cc([N+](=O)[O-])ccc1N1CCCC1)c1cccs1`, the outcome was “inactive”.
With `Oc1oc(-c2cccc3ccccc23)nc1/C=N/c1nccs1` the potentiation was 48.5% (active).
For `COn1c(SCc2ccc(C)cc2C)nc2ccccc2c1=O`, the outcome was “inactive”.
In the case of `Cc1ccc(OCC(=O)NC(=S)Nc2ccc(Br)cn2)cc1`, the potentiation is reported as 19.5% (active).
For `Cc1ccccc1NC1=NC(=S)N(c2ccccc2)C12CCCCC2`, the potentiation was 26% (active).
For `CN1C(=O)CC(N2CCN(CC(=O)N3CCCC3)CC2)C1=O` (stereo unspecified), the outcome was “inactive”.
With `CCN(CC)c1ccc(/C=N/Nc2nc3ccccc3[nH]2)c(O)c1` the outcome was “inactive”.
With `Oc1c(N=NC(=S)Nc2ccccc2F)c2ccccc2n1Cc1ccccc1F` the potentiation was 64% (active).
With `COc1ccc(C2c3ccc4ccccc4c3Oc3ncn(CCN4CCOCC4)c(=N)c32)cc1` (stereo unspecified) the outcome was “inactive”.
For `COc1ccc(-c2sc(C(=O)c3ccc(Cl)cc3Cl)cc2CC(=O)O)cc1`, the outcome was “inactive”.
With `COCCn1c(SCC(=O)NCc2ccc3c(c2)OCO3)nnc1C(C)C` the outcome was “inactive”.
In the case of `CCC(CC)c1nnc(NC(=O)c2cc(C(=O)OC)cc([N+](=O)[O-])c2)s1`, the potentiation is reported as 179% (active).
With `Cc1ccccc1OC(=O)n1c(=S)oc2cc(Cl)ccc21` the outcome was “inactive”.
For `Cc1ccc(-n2cnnn2)c2cccnc12`, the outcome was “inactive”.
For `CCOC(=O)c1c(NC(=S)NCc2ccccc2)sc2c1CCN(C(=O)OCC)C2`, the outcome was “inactive”.
With `COCCOC(=O)N/C=C\c1nc2ccccc2c(=O)[nH]1` the outcome was “inactive”.
With `Cc1nn(-c2ccccc2)c(Cl)c1/C=N\NC(=O)c1cncc(Br)c1` the outcome was “inactive”.
In the case of `CCN(CC)c1ccc(Nc2cc3n(c(=O)n2)CCc2cc(OC)c(OC)cc2-3)cc1`, the outcome is reported as “inactive”.
With `O=C(NC(=S)Nc1ccccc1N1CCCC1)c1ccccc1Br` the potentiation was 55% (active).
In the case of `O=C(NNc1nc2c(F)cc(F)cc2s1)c1ccccc1`, the outcome is reported as “inactive”.
With `O=C(CN1C(=O)COc2ccccc21)N(Cc1cccnc1)Cc1cccc(F)c1` the outcome was “inactive”.
With `CC(=O)c1cc2c(cc1NC(=O)CN1Cc3ccccc3C1=O)OCO2` the outcome was “inactive”.
For `CC(C)CCn1c(=O)c2ccccc2n2c(=S)[nH]nc12`, the outcome was “inactive”.
With `CCN(CC)CC(O)Cn1c2ccccc2c2ccccc21` (stereo unspecified) the outcome was “inactive”.
With `COc1ccc(C(=O)CSc2nnc(NC(=O)C3CC(=O)N(c4cccc(OC)c4)C3)s2)cc1` (stereo unspecified) the outcome was “inactive”.
With `CCSc1nnc(NC(=O)C2C3C=CC(C3)C2C(=O)O)s1` (stereo unspecified) the outcome was “inactive”.
